Screening results deposited in PubChem by several laboratories.
CASP6 VEID inh – human caspase-6 inhibitors, primary screen, biochemical, VEID-R110 fluorescence, single point, set 2 | P55212 | purified caspase-6, Z-VEID-R110 cleavage fluorescence | inhibition, % at 12.5 µM | 0.53% of 350,000 active | AID 686996, 2013;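 active = mean inhibition across replicates at least about 35%, with every replicate also reaching that limit, limit read from the data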;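 also: 0% = median of neutral control wells and 100% = no fluorescence left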
Target sequence (P55212 24-179 limits assumed): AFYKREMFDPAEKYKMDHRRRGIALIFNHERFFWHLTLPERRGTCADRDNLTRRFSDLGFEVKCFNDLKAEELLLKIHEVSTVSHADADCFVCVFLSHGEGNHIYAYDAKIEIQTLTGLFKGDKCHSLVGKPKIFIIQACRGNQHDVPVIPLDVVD
Target sequence (P55212 194-293 limits assumed): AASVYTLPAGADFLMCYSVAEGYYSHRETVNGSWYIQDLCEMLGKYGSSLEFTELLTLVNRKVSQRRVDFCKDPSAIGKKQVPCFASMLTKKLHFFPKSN
DNMT1 inh – human DNMT1 methyltransferase inhibitors, primary screen, biochemical, molecular beacon, fluorescence, HinP1I cleavage, uHTS; DNA (cytosine-5)-methyltransferase 1 (Homo sapiens), P26358; inhibition (reported as % activation of signal), % at 10 µM; 0.83% of 360,000 active; in the data active = inhibition above about 50%
STEP inh – STEP phosphatase inhibitors, primary screen, biochemical, fluorescence intensity, uHTS | Tyrosine-protein phosphatase non-receptor type 5 (Homo sapiens), P54829 | recombinant STEP, OMFP fluorogenic substrate | inhibition, % at 20 µM | 0.25% of 360,000 active | AID 588621, 2011;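 active = inhibition at 20 µM, scaled per plate between control wells, above about 37%, limit read from the data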;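 also: 0% = DMSO with enzyme and substrate and 100% = substrate only without enzyme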
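medium = Bis-Tris buffer pH 6.0, 2.5 mM DTT, 0.005% Tween 20 | test system = STEP (striatal-enriched tyrosine phosphatase) enzyme, cell-free | measure = normalized % inhibition | compound dosing = 20 µM, 1% DMSO | also added = 25 µM OMFP | schedule = reaction 20 min, ambient temperature | measured by = fluorescence read at 480 nm ex / 540 nm em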
SUMO1 PPI mod – modulators of SUMO1 protein-protein interactions, primary screen, biochemical, uHTS. AID 602429, 2012. SUMO1 binding to a labelled peptide, TR-FRET, 1 h. inhibition, % at 20 µM. 0.33% of 360,000 active. Small ubiquitin-related modifier 1 (Homo sapiens), P63165; in the data active = inhibition above about 37%
LMPTP inh – LMPTP phosphatase inhibitors, primary screen, biochemical, fluorescence intensity, uHTS; recombinant LMPTP-A, OMFP fluorogenic substrate; inhibition, % at 20 µM; 0.22% of 360,000 active; AID 651560, 2012;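 active = compounds that cut the enzyme signal by at least half of the control window in the single-dose screen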;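 also: plate controls were DMSO wells with enzyme plus substrate for no effect and substrate without enzyme for full effect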
Target sequence (P24666 whole entry, looked up): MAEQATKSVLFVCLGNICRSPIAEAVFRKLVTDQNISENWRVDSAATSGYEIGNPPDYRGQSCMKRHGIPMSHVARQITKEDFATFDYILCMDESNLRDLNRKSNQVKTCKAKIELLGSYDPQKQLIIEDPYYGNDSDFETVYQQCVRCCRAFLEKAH
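Test system: LMPTP-A phosphatase enzyme; input: 0.625 nM LMPTP-A final; reagent: OMFP substrate, 400 µM final; compound dosing: 20 µM single dose, 3% DMSO; incubation: 50 min dark incubation at room temperature; measured by: endpoint fluorescence intensity from OMFP dephosphorylation; measure: % inhibition relative to no-enzyme and uninhibited control wells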
Scp1 inh – Scp-1 phosphatase inhibitors, primary screen, biochemical, colorimetric, uHTS | Carboxy-terminal domain RNA polymerase II polypeptide A small phosphatase 1 (Homo … | Recombinant Scp1, phosphopeptide, malachite green phosphate absorbance | inhibition, % at 20 µM | 0.88% of 340,000 active | AID 493091, 2011;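 active = inhibition above about 50% at 20 µM, limit read from the data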;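 also: plate controls were DMSO wells with enzyme for no effect and wells lacking enzyme for full effect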
Target sequence (Q9GZU7 76-261 limits assumed): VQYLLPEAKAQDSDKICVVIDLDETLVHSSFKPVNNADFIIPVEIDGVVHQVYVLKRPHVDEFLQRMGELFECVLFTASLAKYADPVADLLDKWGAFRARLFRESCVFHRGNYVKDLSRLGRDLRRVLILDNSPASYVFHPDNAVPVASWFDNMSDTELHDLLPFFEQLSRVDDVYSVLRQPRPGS
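System: SCP-1 catalytic domain; Reagent: Phospho 17-mer peptide substrate; Doses: one concentration, 20 µM, with 1.0% DMSO; Incubation: 45 min room-temperature reaction, 5 min colour, 30 min stabiliser; Signal: Phosphate-binding colour reagent, absorbance read at 630 nm.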
STEP inh conf – STEP phosphatase inhibitor hit confirmation, biochemical, fluorescence intensity, single concentration | shares compounds with STEP inh | recombinant STEP, OMFP fluorogenic substrate | inhibition, % at 20 µM | 32% of 520 active | AID 623866, 2012; call rule not given here;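 also: 0% = enzyme with substrate plus DMSO and 100% = substrate without enzyme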
Starred values were filed as active, the others as inactive; x = no result shown; + = active, no number. Compounds with a hit are over-represented: about 1.7% of the library has one in this group of screens.

SMILES | CASP6 VEID inh | DNMT1 inh | STEP inh | SUMO1 PPI mod | LMPTP inh | Scp1 inh | STEP inh conf
O=C(CCCOc1ccc(Cl)cc1Cl)Nc1nnc(C2CC2)s1 | 2 | 8 | 4 | 0 | -1 | -4 | x
O=C(N/N=C/c1ccccn1)c1cc(-c2ccc(Cl)s2)[nH]n1 | 0 | 21 | 42* | 1 | 5 | 47 | 3
COc1cc2cnc(-c3ccccc3)c(-c3ccc(C#N)cc3)c2cc1OC | -2 | 2 | 1 | 1 | 0 | 25 | x
Cc1cc(C)cc(NC(=S)NC2CC3CCCC(C2)N3C2CCCC2)c1 (stereo not given) | -15 | 4 | 40* | 20 | 2 | -6 | 14
CC(=NNC(=S)N1CC2CCC(CC2)C1)c1cccc(C)n1 | 0 | 0 | 59* | -2 | 2 | -2 | +
O=C1C(=O)N(CCCO)C(c2ccc(Br)cc2)/C1=C(\O)c1ccc(Br)cc1 (stereo not given) | 4 | 1 | 41* | -8 | 1 | -6 | 38*
O=C(/C=C\Nc1ccc2c(c1)OCO2)c1cccs1 | 8 | -3 | 2 | -21 | 3 | -9 | x
Cc1cccc(N2CCN(S(=O)(=O)c3ccc4c(c3)CCN4C(=O)CCC(=O)O)CC2)c1C | x | -3 | 41* | 5 | 0 | 33 | -2
O=C(CSS(=O)(=O)O)N1CCN(C(=O)c2ccoc2)CC1 | -4 | -1 | 77* | 2 | -1 | 9 | 14
OCCN1CCN(C(=S)c2ccc(Cl)c(Cl)c2)CC1 | x | -2 | 90* | 3 | 0 | -6 | 60*
CCCCC(=O)Nc1ccc2c(c1)nc(CCN1CCOCC1)n2C | x | -1 | 46* | 0 | 0 | -10 | 17
O=C(O)C1CCCN1C(=O)OCc1ccccc1 (stereo not given) | 1 | 3 | 1 | -3 | -1 | -9 | x
Cc1ccc(NC(=O)CN(C)S(=O)(=O)c2ccc3c(c2)n(C)c(=O)c(=O)n3C)c(C)c1 | -2 | -1 | 1 | 4 | -2 | 1 | x
O=C(COC(=O)Cc1c[nH]c2ccccc12)Nc1ccccc1C(F)(F)F | 0 | 2 | -1 | 1 | 1 | -8 | x
Cc1cc(C)c(NC(=S)N2CCC(N(C)CC3CCCO3)CC2)c(C)c1 (stereo not given) | x | 1 | 86* | 2 | -5 | -6 | 30
CCOc1ccccc1N1CCN(CC(=O)NC(=O)NCc2ccco2)CC1 | 1 | -2 | -1 | -3 | 2 | -4 | x
CCOc1ccc(N2C(=O)c3cccnc3C2Nc2ccc(F)cc2)cc1 (stereo not given) | x | -6 | 52* | 1 | -1 | -4 | 26
Cc1cc(C)c(S(=O)(=O)N2CCN(C(=O)N3CCCCC3)CC2)c(C)c1 | 1 | 3 | 2 | 5 | -1 | 4 | x
CCOC(=O)c1cnn(-c2ncnc3sc(C)c(C)c23)c1N | x | -1 | 70* | -4 | 0 | -6 | 5
COC(C[C@H](O)C[C@@H](O)[C@@H](C)OCc1ccccc1)OC | -3 | 1 | -3 | 1 | -1 | -10 | x
O=C(O)/C=C\C(=O)Nc1cccc(NC(=O)c2ccccc2)c1 | 1 | -2 | 1 | 7 | -1 | 1 | x
COc1ccc(NC(=O)CN2C(=O)COc3ccc(C)cc32)c(OC)c1 | 1 | 4 | 72* | 2 | -1 | -7 | 0
CCN(CC(=O)NCc1cccs1)C(=O)COc1cccc(C(F)(F)F)c1 | 1 | -2 | -2 | 7 | -1 | -8 | x
Cc1ccc(NC(=S)N(CCCN2CCOCC2)Cc2cccs2)c(C)c1 | x | 2 | 55* | -3 | -2 | -1 | 20
COc1ncccc1-c1nnn(-c2ccccc2Br)n1 | 1 | -2 | 2 | 1 | 1 | -2 | x
SMILES | CASP6 VEID inh | DNMT1 inh | STEP inh | SUMO1 PPI mod | LMPTP inh | Scp1 inh | STEP inh conf
Cc1ccc(C(=O)OCC(=O)Nc2ccc3[nH]c(=O)[nH]c3c2)cc1S(=O)(=O)N1CCOCC1 | 3 | 0 | -2 | 7 | 0 | 0 | x
S=C1NC2=C(CCCC2=C2SCCS2)C(c2ccccc2)N1 (stereo not given) | 1 | -4 | 70* | -14 | 0 | 1 | 60*
CC1CCC(NC(=O)C2CCN(S(=O)(=O)c3cccc4nonc34)CC2)CC1 (stereo not given) | 2 | 3 | 1 | -14 | 1 | 3 | x
Cc1ccc(C(=O)NC2CCCCN(C)C2=O)c(C)c1 (stereo not given) | 4 | x | x | x | x | x | x
COC(=O)c1sccc1NC(=O)c1ccc(C#N)cc1 | x | 19 | 98* | 13 | 2 | 117* | 12
COc1ccc(C(=O)NCCCNc2nc3cc(C)cc(C)c3cc2C#N)cc1 | 2 | -4 | 1 | -3 | 1 | x | x
C[C@H](CO)N1C[C@H](C)[C@H](CN(C)Cc2ccc(F)cc2)Oc2ncc(-c3ccccc3F)cc2C1=O | -1 | x | x | x | x | x | x
Oc1ccc(C(=S)N2CCN(Cc3ccccc3)CC2)cc1 | 5 | 0 | 62* | 6 | 1 | 3 | 4
Cc1ccc(NC(=O)c2ccco2)c(NC(=O)CN2C(=O)c3ccccc3C2=O)c1 | x | 1 | 3 | -6 | -2 | 3 | x
Cc1ccc(Cn2c(SCC(=O)Nc3cc(C)on3)nc3ccccc3c2=O)cc1 | x | 9 | 41* | -1 | 0 | -11 | -5
CCC(=O)c1ccc(OCC(=O)OCC(=O)N2c3ccccc3NC(=O)C2(C)C)cc1 | 2 | 9 | 5 | 12 | 1 | 9 | x
O=C(N/N=C/c1ccncc1)c1cccc(S(=O)(=O)Nc2ccc(Cl)cc2)c1 | 2 | 3 | 74* | 79* | 26 | 11 | 95*
COc1ccc(/C=C2\CCc3c2nc2ccccc2c3C(=O)O)cc1OC | 9 | 4 | 4 | 13 | 1 | 15 | x
CC(C)CCNC(=O)c1cc(-c2ccco2)nc2ccccc12 | x | -4 | 0 | -7 | 0 | -4 | x
CN(C)c1ccc(C(=S)N2CCN(Cc3ccccc3)CC2)cc1 | x | -1 | 85* | -1 | 1 | -7 | 39*
Cn1cc(CC(=O)Nc2cccc(C#N)c2)c2ccccc21 | x | -2 | 46* | 1 | 1 | -16 | 30*
COc1ccc(S(=O)(=O)N=C2C=C(C)C(=O)C(C)=C2)cc1 | x | -8 | 45* | -2 | 0 | -7 | -14
O=S(=O)(Nc1ccc(Cl)cc1)c1ccc(N2CCOCC2)c(NC(=S)NCCN2CCOCC2)c1 | 3 | 8 | 92* | 0 | 0 | 15 | 71*
